# High-throughput results: PubChem, The Scripps Research Institute Molecular Screening Center
# PP1 inh – PP1-alpha phosphatase inhibitors, primary screen, counter-screen for PP5 inhibitor project, biochemical, fluorescence, OMFP substrate, single point; hit rate 0.9% among 320,000; purified PP1alpha; inhibition, % at 6.7 µM;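 active = inhibition above the mean inhibition of all tested compounds plus 3 SD, computed separately for each screening campaign, cut at about 15% in these data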
# procasp7 counter – procaspase-7 activators, primary screen, counter-screen for procaspase-3 activator project, biochemical, absorbance, HTS, human | Caspase-7 (Homo sapiens), P55210 | recombinant procaspase-7, Ac-DEVD-pNA absorbance 405 nm; D23A/D198A/D206A triple mutant, cannot self-cleave; scale: DMSO 0, 5 µM enzyme 100 | hit rate 0.093% among 330,000 | activation, % at 8.5 µM | AID 463210, 2010;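 active = percent activation above the screen-wide mean plus 3 SD, cut at about 25% in these data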
#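 Assay system: Uncleavable procaspase-7 mutant enzyme / Input: 2 µM procaspase-7 mutant as dispensed / Dosing: single nominal 8.5 µM compound dose, 0.8% DMSO final / Timing: 1 h enzyme–compound preincubation and 2 h substrate reaction, both 25 °C / Detection: p-Nitroaniline absorbance at 405 nm, read at 0 and 120 min / Replication: singlicate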
# PP5 inh – PP5 phosphatase inhibitors, primary screen, biochemical, fluorescence; Serine/threonine-protein phosphatase 5 (Homo sapiens), P53041; purified PP5c, OMFP substrate fluorescence; inhibition, % at 6.7 µM; hit rate 0.18% among 320,000; AID 1987, 2009;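 active = inhibition above the campaign's mean inhibition across all tested compounds plus 3 SD, cut at about 9.5% in these data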;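 also: 0% = DMSO only and 100% = 100 µM cantharidin control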
# procasp3 activ – activators of human procaspase-3 D3A mutant, primary screen, biochemical, absorbance, PC-3 D3A mutant, single concentration. hit rate 0.11% among 330,000. activation, % at 8.5 µM. Caspase-3 (Homo sapiens), P42574. AID 463141, 2010. recombinant procaspase-3 D3A, Ac-DEVD-pNA absorbance 405 nm;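 active = activation above the mean of all tested compounds plus 3 SD, cut at about 21% in these data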;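 also: 0% = DMSO alone and 100% = DMSO wells spiked with extra 5 µM PC-3 D3A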
# Target sequence (P42574 whole entry D9A/D28A/D175A): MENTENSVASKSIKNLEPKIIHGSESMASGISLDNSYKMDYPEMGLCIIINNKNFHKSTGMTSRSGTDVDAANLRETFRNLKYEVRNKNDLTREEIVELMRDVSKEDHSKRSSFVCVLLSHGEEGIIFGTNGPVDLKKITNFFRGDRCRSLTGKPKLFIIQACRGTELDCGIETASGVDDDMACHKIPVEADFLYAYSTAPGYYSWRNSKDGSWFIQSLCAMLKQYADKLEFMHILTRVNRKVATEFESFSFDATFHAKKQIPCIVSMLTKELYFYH
#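 Test system: Procaspase-3 D3A mutant; medium: Zinc-free HEPES/NaCl buffer with 0.01% Triton X-100 at pH 7.4; reagent: DEVD-pNA substrate; doses: one concentration, 8.5 µM nominal, 0.8% DMSO; times: 1 h preincubation plus 2 h reaction at 25 °C; signal: Epi-absorbance at 405 nm of released p-nitroaniline, 0 and 120 min; replicates: singlicate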
# proCasp7 act trip – procaspase-7 activators, counter-screen for procaspase-3 activator project, biochemical, absorbance, triplicate, human. 210 tested, under 10 active. recombinant procaspase-7, Ac-DEVD-pNA absorbance; asp23/198/206-to-Ala mutant, cannot self-cleave. AID 488941, 2010. shares compounds with procasp3 activ. activation, % at 8.5 µM;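 active = mean activation above a set limit taken from an earlier procaspase-7 screen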;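 also: 0% = DMSO wells and 100% = DMSO plus 5 µM procaspase-7 enzyme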
# proCasp3 confirm – activators of human procaspase-3 D3A mutant, confirmation, biochemical, absorbance, PC-3 D3A mutant, triplicate | activation, % at 8.5 µM | hit rate 10% among 210 | recombinant PC-3 D3A, Ac-DEVD-pNA absorbance 405 nm; 100% is higher-enzyme control | shares compounds with procasp3 activ;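 active = mean activation above a set limit carried over from the earlier primary screen, cut at about 22% in these data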
# Active calls of the source: *; . = not tested or not shown. An excerpt weighted towards active compounds, which were near 1.2% of everything screened.
SMILES,PP1 inh,procasp7 counter,PP5 inh,procasp3 activ,proCasp7 act trip,proCasp3 confirm
CCOc1ccc2nc(NC(=O)C3CSC4(C)CCC(=O)N34)sc2c1 (stereo unspecified),-2,11,1,-1,.,.
CCN(c1ccccc1)S(=O)(=O)c1ccc(C(=O)N(CCN(C)C)c2nc3c(F)cc(F)cc3s2)cc1,0,7,4,-2,.,.
Cc1ccccc1NC(=O)c1ccccc1N(C)S(=O)(=O)c1ccccc1,-5,-3,-2,-1,.,.
NC(=O)c1c(NC(=O)c2ccccc2F)sc2c1CCCC2,5,-20,4,37*,-21,-66
CCOC(=O)c1ccc(N/C=C/C(=O)c2ccc(OC)c(OC)c2)cc1,-3,1,-2,25*,-6,5
COc1ccc(-c2cc(-c3ccccc3)c(C#N)c(S(C)=O)n2)cc1 (stereo unspecified),-1,-4,2,0,.,.
COc1ccc(N=C2NC(=O)/C(=C\c3ccco3)S2)cc1,0,3,1,7,.,.
O=C(Cn1c2ccccc2c(=O)c2ccccc21)Nc1ccccc1F,7,-12,0,28*,-21,-14
Cc1cc(C)c(C#N)c(SCc2nc3ccccc3[nH]2)n1,-2,2,2,156*,-2,5
C=CCn1c2ccccc2c(=O)c2cc(C#CC3(O)CCCCC3)ccc21,3,-22,2,150*,-21,-14
CCCCCCN1C=CC(=C/C=C(\C#N)C(=O)OCC)C=C1,-5,-20,1,24*,-21,-9
CCOCCCN(C)C1CCN(C(=O)c2oc3ccccc3c2NC(=O)COc2ccc(F)cc2)CC1,-1,-4,5,0,.,.
Cc1c2ccccc2cc[n+]1CCCS(=O)(=O)[O-],-6,-4,0,-1,.,.
Cc1ccc(NC(=O)CSc2nnc(-c3cccnc3)o2)c(C)c1,-4,2,3,23*,-17,-5
CCOC(=O)c1[nH]c(C)c(C(=O)OCC)c1C,1,7,2,-1,.,.
Cc1cc(C)c(C#N)c(SCc2nnc(-c3ccccc3)o2)n1,-4,23,-4,125*,-15,-18
CCOC(=O)c1sc(NC(=O)C2CC(=O)N(c3ccc4c(c3)OCCO4)C2)nc1C (stereo unspecified),3,2,4,0,.,.
Cc1cc(C)cc(NC(=S)N(Cc2ccc(Cl)cc2)Cc2ccc(C(=O)O)cc2)c1,4,-1,3,10,.,.
COc1ccc(C2CC(c3cccc(F)c3)=NN2c2ccc(S(N)(=O)=O)cc2)cc1 (stereo unspecified),.,20,.,37*,-22,-12
Cc1ccc(CNC(=O)c2ccc(C)c(S(=O)(=O)N3CCCCC3)c2)cc1,-2,-3,0,4,.,.
O=C(O)c1ccc(/C=C/c2nc3ccccc3c(=O)[nH]2)cc1,-5,-5,-2,-1,.,.
CC(=O)c1cccc(NS(=O)(=O)c2ccc(N/C=C\C(=O)c3ccc(C)cc3)cc2)c1,-1,22,3,38*,-1,1
CCOc1ccccc1NC(=O)COc1coc(CN2CCc3ccccc3C2)cc1=O,-6,7,2,22*,3,6
COc1ccc(N2CCN(C(=O)CC34CC5CC(CC(C5)C3)C4)CC2)c([N+](=O)[O-])c1,3,-3,7,22*,2,4
NC(=O)c1ccsc1NC(=O)CSc1n[nH]c(N)n1,.,10,.,3,.,.
Cn1c(-c2ccc(C=O)s2)nc2c3ccccc3c3ccccc3c21,4,-23,1,46*,-21,-14
COc1ccc(-c2cc(C(=O)NCC(C)C)no2)cc1,1,14,2,2,.,.
CCOC(=O)CC(=O)CSc1nc2sc(C)cc2c(=O)n1Cc1ccco1,3,0,4,59*,-2,-1
